Reference: ChEMBL document CHEMBL2375290, “Nonclassical antifolates, part 3: synthesis, biological evaluation and molecular modeling study of some new 2-heteroarylthio-quinazolin-4-ones” (Eur J Med Chem, 2013)
≈ marks a conversion by molar mass, not a printed value.

Tests used:
Escherichia coli [1] = assay: Antimicrobial activity against Escherichia coli after 24 hrs by micro-dilution susceptibility method
Bacillus subtilis [2] = assay: Antimicrobial activity against Bacillus subtilis after 24 hrs by micro-dilution susceptibility method; assay type: functional
Method in brief: (§1)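 Broth microdilution in Müller-Hinton broth against S. aureus IFO 3060, B. subtilis IFO 3007, E. coli IFO 3301 and P. aeruginosa IFO 3448. These are the same standard strains used in the disc-diffusion primary screen. Compounds were solubilized in DMSO. MIC recorded as the minimal inhibitory concentration.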

Staphylococcus aureus [3] = assay: Antimicrobial activity against Staphylococcus aureus after 24 hrs by micro-dilution susceptibility method; assay type: functional; method in brief: as §1
Pseudomonas aeruginosa = assay: Antimicrobial activity against Pseudomonas aeruginosa at 200 ug after 24 hrs by agar disc diffusion method; assay type: functional; details: read-out: DIZ
Escherichia coli [4] = assay: Antimicrobial activity against Escherichia coli at 200 ug after 24 hrs by agar disc diffusion method; assay type: functional; details: read-out: DIZ
Micrococcus luteus = assay: Antimicrobial activity against Micrococcus luteus at 200 ug after 24 hrs by agar disc diffusion method; assay type: functional; details: read-out: DIZ
Bacillus subtilis [5] = assay: Antimicrobial activity against Bacillus subtilis at 200 ug after 24 hrs by agar disc diffusion method; assay type: functional; details: read-out: DIZ
Dihydrofolate reductase = target: T1, Dihydrofolate reductase (Bos taurus, UniProt P00376); assay: Inhibition of bovine DHFR after 2 mins by spectrophotometry
T1 sequence (P00376 whole entry): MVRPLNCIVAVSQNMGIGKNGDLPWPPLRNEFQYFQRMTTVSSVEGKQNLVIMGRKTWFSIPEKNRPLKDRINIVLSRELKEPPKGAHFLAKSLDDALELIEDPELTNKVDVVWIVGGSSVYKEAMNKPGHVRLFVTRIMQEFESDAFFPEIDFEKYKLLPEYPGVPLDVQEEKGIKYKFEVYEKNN

Staphylococcus aureus [6] = assay: Antimicrobial activity against Staphylococcus aureus at 200 ug after 24 hrs by agar disc diffusion method; assay type: functional; details: read-out: DIZ
T47D = assay: Cytotoxicity against human T47D cells at 10 uM after 48 hrs by coulter counter analysis; assay type: functional; details: read-out: GI
Hs-578T = assay: Cytotoxicity against human Hs578T cells at 10 uM after 48 hrs by coulter counter analysis; assay type: functional; details: read-out: GI
MCF7 = assay: Cytotoxicity against human MCF7 cells at 10 uM after 48 hrs by coulter counter analysis; assay type: functional; details: MCF7, 48 h, read-out: GI
MDA-MB-231 = assay: Cytotoxicity against human MDA-MB-231 cells at 10 uM after 48 hrs by coulter counter analysis; assay type: functional; details: MDA-MB-231, 48 h, read-out: GI
PC-3 = assay: Cytotoxicity against human PC3 cells at 10 uM after 48 hrs by coulter counter analysis; assay type: functional; details: PC-3, 48 h, read-out: GI
UO-31 = assay: Cytotoxicity against human UO31 cells at 10 uM after 48 hrs by coulter counter analysis; assay type: functional; details: UO-31, 48 h, read-out: GI
RXF 393 = assay: Cytotoxicity against human RXF393 cells at 10 uM after 48 hrs by coulter counter analysis; assay type: functional; details: RXF 393, 48 h, read-out: GI
SN12C = assay: Cytotoxicity against human SN12C cells at 10 uM after 48 hrs by coulter counter analysis; assay type: functional; details: read-out: GI
A498 = assay: Cytotoxicity against human A498 cells at 10 uM after 48 hrs by coulter counter analysis; assay type: functional; details: A498, 48 h, read-out: GI
CAKI-1 = assay: Cytotoxicity against human Caki1 cells at 10 uM after 48 hrs by coulter counter analysis; assay type: functional; details: CAKI-1, 48 h, read-out: GI
[7] = Cytotoxicity against human NCI-ADR-RES cells at 10 uM after 48 hrs by coulter counter analysis; assay type: functional; details: read-out: GI
OVCAR-4 = assay: Cytotoxicity against human OVCAR4 cells at 10 uM after 48 hrs by coulter counter analysis; assay type: functional; details: OVCAR-4, 48 h, read-out: GI
UACC-62 = assay: Cytotoxicity against human UACC62 cells at 10 uM after 48 hrs by coulter counter analysis; assay type: functional; details: UACC-62, 48 h, read-out: GI
IGROV-1 = assay: Cytotoxicity against human IGROV1 cells at 10 uM after 48 hrs by coulter counter analysis; assay type: functional; details: IGROV-1, 48 h, read-out: GI
SK-MEL-5 = assay: Cytotoxicity against human SK-MEL-5 cells at 10 uM after 48 hrs by coulter counter analysis; assay type: functional; details: SK-MEL-5, 48 h, read-out: GI
Malme-3M = assay: Cytotoxicity against human MALME-3M cells at 10 uM after 48 hrs by coulter counter analysis; assay type: functional; details: read-out: GI
MDA-MB-435 = assay: Cytotoxicity against human MDA-MB-435 cells at 10 uM after 48 hrs by coulter counter analysis; assay type: functional; details: MDA-MB-435, 48 h, read-out: GI
SNB-75 = assay: Cytotoxicity against human SNB75 cells at 10 uM after 48 hrs by coulter counter analysis; assay type: functional; details: SNB-75, 48 h, read-out: GI
LOX IMVI = assay: Cytotoxicity against human LOXIMVI cells at 10 uM after 48 hrs by coulter counter analysis; assay type: functional; details: read-out: GI
SNB-19 = assay: Cytotoxicity against human SNB19 cells at 10 uM after 48 hrs by coulter counter analysis; assay type: functional; details: SNB-19, 48 h, read-out: GI
NCI-H522 = assay: Cytotoxicity against human NCI-H522 cells at 10 uM after 48 hrs by coulter counter analysis; assay type: functional; details: NCI-H522, 48 h, read-out: GI
SF-295 = assay: Cytotoxicity against human SF295 cells at 10 uM after 48 hrs by coulter counter analysis; assay type: functional; details: SF-295, 48 h, read-out: GI
NCI-H23 = assay: Cytotoxicity against human NCI-H23 cells at 10 uM after 48 hrs by coulter counter analysis; assay type: functional; details: NCI-H23, 48 h, read-out: GI
[8] = Cytotoxicity against human EKVX cells at 10 uM after 48 hrs by coulter counter analysis; assay type: functional; details: read-out: GI
NCI-H226 = assay: Cytotoxicity against human NCI-H226 cells at 10 uM after 48 hrs by coulter counter analysis; assay type: functional; details: NCI-H226, 48 h, read-out: GI
A549 = assay: Cytotoxicity against human A549/ATCC cells at 10 uM after 48 hrs by coulter counter analysis; assay type: functional; details: A549, 48 h, read-out: GI
RPMI-8226 = assay: Cytotoxicity against human RPMI8226 cells at 10 uM after 48 hrs by coulter counter analysis; assay type: functional; details: RPMI-8226, 48 h, read-out: GI
SR = assay: Cytotoxicity against human SR cells at 10 uM after 48 hrs by coulter counter analysis; assay type: functional; details: read-out: GI
MOLT-4 = assay: Cytotoxicity against human MOLT4 cells at 10 uM after 48 hrs by coulter counter analysis; assay type: functional; details: MOLT-4, 48 h, read-out: GI
CCRF-CEM = assay: Cytotoxicity against human CCRF-CEM cells at 10 uM after 48 hrs by coulter counter analysis; assay type: functional; details: read-out: GI
HL-60(TB) = assay: Cytotoxicity against human HL-60(TB) cells at 10 uM after 48 hrs by coulter counter analysis; assay type: functional; details: HL-60, 48 h, read-out: GI

SMILES: CCOC(=O)c1nc(N)sc1Sc1nc2ccc(C)cc2c(=O)n1-c1ccccc1
- MIC (Escherichia coli [1]): 4 µg/mL (≈ 9.12 µM)
- MIC (Bacillus subtilis [2]): 2 µg/mL (≈ 4.56 µM)
- MIC (Staphylococcus aureus [3]): 2 µg/mL (≈ 4.56 µM)
- zone of inhibition at 200 µg/disc (Pseudomonas aeruginosa): 12 mm
- zone of inhibition at 200 µg/disc (Escherichia coli [4]): 18 mm
- zone of inhibition at 200 µg/disc (Micrococcus luteus): 14 mm
- zone of inhibition at 200 µg/disc (Bacillus subtilis [5]): 26 mm
- IC50 (Dihydrofolate reductase): 1000 nM
- zone of inhibition at 200 µg/disc (Staphylococcus aureus [6]): 24 mm

SMILES: Cc1ccc2nc(Sc3ncccc3C(=O)O)n(-c3ccccc3)c(=O)c2c1
- inhibition of growth at 10 µM (T47D): < 10%
- inhibition of growth at 10 µM (Hs-578T): < 10%
- inhibition of growth at 10 µM (MCF7): < 10%
- inhibition of growth at 10 µM (MDA-MB-231): < 10%
- inhibition of growth at 10 µM (PC-3): 11.7%
- inhibition of growth at 10 µM (UO-31): 12.1%
- inhibition of growth at 10 µM (RXF 393): < 10%
- inhibition of growth at 10 µM (SN12C): < 10%
- inhibition of growth at 10 µM (A498): < 10%
- inhibition of growth at 10 µM (CAKI-1): 13.1%
- inhibition of growth at 10 µM [7]: < 10%
- inhibition of growth at 10 µM (OVCAR-4): < 10%
- inhibition of growth at 10 µM (UACC-62): < 10%
- inhibition of growth at 10 µM (IGROV-1): < 10%
- inhibition of growth at 10 µM (SK-MEL-5): < 10%
- inhibition of growth at 10 µM (Malme-3M): < 10%
- inhibition of growth at 10 µM (MDA-MB-435): < 10%
- inhibition of growth at 10 µM (SNB-75): < 10%
- inhibition of growth at 10 µM (LOX IMVI): < 10%
- inhibition of growth at 10 µM (SNB-19): < 10%
- inhibition of growth at 10 µM (NCI-H522): < 10%
- inhibition of growth at 10 µM (SF-295): < 10%
- inhibition of growth at 10 µM (NCI-H23): < 10%
- inhibition of growth at 10 µM [8]: < 10%
- inhibition of growth at 10 µM (NCI-H226): < 10%
- inhibition of growth at 10 µM (A549): < 10%
- inhibition of growth at 10 µM (RPMI-8226): 10.4%
- inhibition of growth at 10 µM (SR): < 10%
- inhibition of growth at 10 µM (MOLT-4): < 10%
- inhibition of growth at 10 µM (CCRF-CEM): < 10%
- inhibition of growth at 10 µM (HL-60(TB)): < 10%
- MIC (Bacillus subtilis [2]): 4 µg/mL (≈ 10.3 µM)
- MIC (Staphylococcus aureus [3]): 4 µg/mL (≈ 10.3 µM)
- zone of inhibition at 200 µg/disc (Pseudomonas aeruginosa): 12 mm
- zone of inhibition at 200 µg/disc (Escherichia coli [4]): 16 mm
- zone of inhibition at 200 µg/disc (Micrococcus luteus): 14 mm
- zone of inhibition at 200 µg/disc (Bacillus subtilis [5]): 22 mm
- IC50 (Dihydrofolate reductase): 8000 nM
- zone of inhibition at 200 µg/disc (Staphylococcus aureus [6]): 20 mm

SMILES: CCOC(=O)c1nc(N)sc1Sc1nc2ccc(Cl)cc2c(=O)n1Cc1ccccc1
- MIC (Escherichia coli [1]): 4 µg/mL (≈ 8.46 µM)
- MIC (Bacillus subtilis [2]): 2 µg/mL (≈ 4.23 µM)
- MIC (Staphylococcus aureus [3]): 4 µg/mL (≈ 8.46 µM)
- zone of inhibition at 200 µg/disc (Pseudomonas aeruginosa): 8 mm
- zone of inhibition at 200 µg/disc (Escherichia coli [4]): 20 mm
- zone of inhibition at 200 µg/disc (Micrococcus luteus): 14 mm
- zone of inhibition at 200 µg/disc (Bacillus subtilis [5]): 22 mm
- IC50 (Dihydrofolate reductase): 1000 nM
- zone of inhibition at 200 µg/disc (Staphylococcus aureus [6]): 20 mm
